Test system: HEK-293T
Experiment: Multiplex assay against HEK293T
Assay type: toxicity, cell-based
Details: human
How it was run: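 Cells were classed with CellPathfinder machine-learning gating, first as Hoechst high-intensity objects or normal cells, then (normal cells) as healthy, pyknosed or fragmented nuclei, and finally (pyknosed cells) as mitotic or apoptotic. Staining of live cells at seeding used Hoechst33342, BioTracker Green Microtubule Cytoskeleton Dye, MitoTracker Red and Annexin V Alexa Fluor 680, with imaging on a CQ1 microscope at 37°C and 5% CO2 after compound addition. Tubulin, mitochondrial-mass and membrane-permeability phenotypes are per cents of healthy-nucleus cells.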

[1] = 12 h, 1 µM, compound concentration 1 uM, replicate 1
[2] = 12 h, 1 µM, compound concentration 1 uM, replicate 2
[3] = 12 h, 10 µM, compound concentration 10 uM, replicate 1
[4] = 12 h, 10 µM, compound concentration 10 uM, replicate 2
[5] = 24 h, 1 µM, compound concentration 1 uM, replicate 1
[6] = 24 h, 1 µM, compound concentration 1 uM, replicate 2
[7] = 24 h, 10 µM, compound concentration 10 uM, replicate 1
[8] = 24 h, 10 µM, compound concentration 10 uM, replicate 2
[9] = 48 h, 1 µM, compound concentration 1 uM, replicate 1
[10] = 48 h, 1 µM, compound concentration 1 uM, replicate 2
[11] = 48 h, 10 µM, compound concentration 10 uM, replicate 1
[12] = 48 h, 10 µM, compound concentration 10 uM, replicate 2

## Cl.NCCc1ccc(O)c(O)c1 [DOPAMINE HYDROCHLORIDE]
[1]
  Population Apoptotic (%): 31%
  Population Fragmented Nuclei (%): 6%
  Population Healthy Nuclei (%): 77%
  Population Hoechst High Intensity Objects (%): 10%
  Population Membrane Permeable-Phenotype (%): 0%
  Population Mitochondria Different-Phenotype (%): 54%
  Population Mitotic Cells (%): 68%
  Population Normal (%): 89%
  Population Pyknosed Nuclei (%): 16%
  Population Tubulin-Different-Phenotype (%): 36%
  Total Cell Count: 324
[2]
  Population Apoptotic (%): 54%
  Population Fragmented Nuclei (%): 7%
  Population Healthy Nuclei (%): 78%
  Population Hoechst High Intensity Objects (%): 6%
  Population Mitochondria Different-Phenotype (%): 58%
  Population Mitotic Cells (%): 46%
  Population Normal (%): 93%
  Population Pyknosed Nuclei (%): 14%
  Population Tubulin-Different-Phenotype (%): 18%
  Total Cell Count: 372
[3]
  Population Apoptotic (%): 46%
  Population Fragmented Nuclei (%): 5%
  Population Healthy Nuclei (%): 77%
  Population Hoechst High Intensity Objects (%): 6%
  Population Membrane Permeable-Phenotype (%): 0%
  Population Mitochondria Different-Phenotype (%): 57%
  Population Mitotic Cells (%): 53%
  Population Normal (%): 93%
  Population Pyknosed Nuclei (%): 17%
  Population Tubulin-Different-Phenotype (%): 43%
  Total Cell Count: 344
[4]
  Population Apoptotic (%): 37%
  Population Healthy Nuclei (%): 83%
  Population Hoechst High Intensity Objects (%): 5%
  Population Mitochondria Different-Phenotype (%): 51%
  Population Mitotic Cells (%): 62%
  Population Normal (%): 94%
  Population Pyknosed Nuclei (%): 11%
  Population Tubulin-Different-Phenotype (%): 23%
  Total Cell Count: 413
[5]
  Population Apoptotic (%): 44%
  Population Fragmented Nuclei (%): 9%
  Population Healthy Nuclei (%): 76%
  Population Hoechst High Intensity Objects (%): 4%
  Population Membrane Permeable-Phenotype (%): 1%
  Population Mitochondria Different-Phenotype (%): 40%
  Population Mitotic Cells (%): 55%
  Population Normal (%): 95%
  Population Pyknosed Nuclei (%): 13%
  Population Tubulin-Different-Phenotype (%): 19%
  Total Cell Count: 451
[6]
  Population Apoptotic (%): 20%
  Population Fragmented Nuclei (%): 8%
  Population Healthy Nuclei (%): 85%
  Population Hoechst High Intensity Objects (%): 5%
  Population Membrane Permeable-Phenotype (%): 0%
  Population Mitochondria Different-Phenotype (%): 46%
  Population Mitotic Cells (%): 79%
  Population Normal (%): 94%
  Population Pyknosed Nuclei (%): 5%
  Population Tubulin-Different-Phenotype (%): 11%
  Total Cell Count: 478
[7]
  Population Apoptotic (%): 39%
  Population Fragmented Nuclei (%): 7%
  Population Healthy Nuclei (%): 79%
  Population Hoechst High Intensity Objects (%): 5%
  Population Membrane Permeable-Phenotype (%): 0%
  Population Mitochondria Different-Phenotype (%): 36%
  Population Mitotic Cells (%): 60%
  Population Normal (%): 94%
  Population Pyknosed Nuclei (%): 12%
  Population Tubulin-Different-Phenotype (%): 23%
  Total Cell Count: 393
[8]
  Population Apoptotic (%): 38%
  Population Fragmented Nuclei (%): 9%
  Population Healthy Nuclei (%): 83%
  Population Mitochondria Different-Phenotype (%): 40%
  Population Mitotic Cells (%): 61%
  Population Pyknosed Nuclei (%): 7%
  Population Tubulin-Different-Phenotype (%): 15%
  Total Cell Count: 533
[9]
  Population Apoptotic (%): 19%
  Population Fragmented Nuclei (%): 14%
  Population Healthy Nuclei (%): 78%
  Population Hoechst High Intensity Objects (%): 4%
  Population Membrane Permeable-Phenotype (%): 1%
  Population Mitochondria Different-Phenotype (%): 23%
  Population Mitotic Cells (%): 80%
  Population Normal (%): 95%
  Population Pyknosed Nuclei (%): 7%
  Population Tubulin-Different-Phenotype (%): 14%
  Total Cell Count: 785
[10]
  Population Apoptotic (%): 23%
  Population Fragmented Nuclei (%): 10%
  Population Healthy Nuclei (%): 81%
  Population Membrane Permeable-Phenotype (%): 0%
  Population Mitochondria Different-Phenotype (%): 20%
  Population Mitotic Cells (%): 76%
  Population Tubulin-Different-Phenotype (%): 7%
  Total Cell Count: 638
[11]
  Population Apoptotic (%): 30%
  Population Fragmented Nuclei (%): 14%
  Population Healthy Nuclei (%): 79%
  Population Hoechst High Intensity Objects (%): 3%
  Population Membrane Permeable-Phenotype (%): 0%
  Population Mitochondria Different-Phenotype (%): 24%
  Population Mitotic Cells (%): 70%
  Population Normal (%): 96%
  Population Pyknosed Nuclei (%): 6%
  Population Tubulin-Different-Phenotype (%): 13%
  Total Cell Count: 660
[12]
  Population Apoptotic (%): 17%
  Population Fragmented Nuclei (%): 12%
  Population Healthy Nuclei (%): 83%
  Population Hoechst High Intensity Objects (%): 1%
  Population Mitochondria Different-Phenotype (%): 17%
  Population Mitotic Cells (%): 82%
  Population Normal (%): 98%
  Population Pyknosed Nuclei (%): 4%
  Population Tubulin-Different-Phenotype (%): 7%
  Total Cell Count: 859
